Experimental data as given in ChEMBL document CHEMBL1671778, “Synthesis and serotonin transporter activity of 1,3-bis(aryl)-2-nitro-1-propenes as a new class of anticancer agents” (Bioorg Med Chem, 2011).

test system: SH-SY5Y; assay: Cytotoxicity against human SH-SY5Y cells expressing human SERT assessed as decrease in cell viability after 48 hrs neutral red dye assay; format: functional, cell-based; settings: not given

SMILES | EC50
CN(C)CCCC1(c2ccc(F)cc2)OCc2cc(C#N)ccc21 (centres undefined) [CITALOPRAM] | 25.1 µM

test system: PBMC; assay: Cytotoxicity against human PBMC cells assessed as decrease in cell viability 10 or 50 uM after 24 hrs Alamar blue assay; format: cell-based; settings: not given
Procedure, shortened: (§1)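 1-5x10^4 cells/200 µl given 10 or 50 µM for 24 h (MUTU-I, MDA-MB231, PBMC) or […]. Alamar Blue at 37 °C in the dark 4-6 h, then fluorescence read with 544/590 nm. Media-only background subtracted; untreated cells set as 100% viability. Mean of six points (triplicate, two independent days). PBMCs from a healthy donor, isolated by ficoll density separation.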

SMILES | Activity
NC(Cc1ccc(Cl)cc1)Cc1ccc(Cl)cc1 | Toxic

test system: SH-SY5Y; assay: Antiproliferative activity against human SH-SY5Y cells after 24 hrs Alamar blue assay; format: functional, cell-based; settings: not given
Procedure, shortened: (§2)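 Alamar Blue viability: 1-5x10^4 cells/well treated 24 h, then Alamar Blue (pre-warmed) 4-6 h at 37 °C in the dark. Fluorescence read at 590 nm (excitation 544 nm), background of medium plus dye subtracted, untreated cells = 100% viability. Miconazole 10 µM as cell-death control. Range 1 µM-1 mM, triplicate on two independent days. pEC50 from non-linear sigmoidal regression.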

SMILES | EC50
NC(Cc1ccc(Cl)cc1)Cc1ccc(Cl)cc1 | 5.01 µM
ON=C(Cc1ccc2c(c1)OCO2)Cc1ccc2c(c1)OCO2 | 63.1 µM
OC(Cc1ccc2c(c1)OCO2)Cc1ccc2c(c1)OCO2 | 158 µM

Continued, values first:

EC50 | SMILES
25.1 µM | O=[N+]([O-])/C(=C\c1ccc(Cl)cc1)Cc1ccc(Cl)cc1Cl
20 µM | CSc1ccc(C/C(=C/c2ccc(Cl)cc2)[N+](=O)[O-])cc1

test system: not listed separately; assay: Antiproliferative activity against human chemosensitive MUTU-I cells after 24 hrs Alamar blue assay; format: functional, cell-based; settings: not given; procedure, shortened: as §2

SMILES | EC50
NC(Cc1ccc(Cl)cc1)Cc1ccc(Cl)cc1 | 0.158 µM
ON=C(Cc1ccc2c(c1)OCO2)Cc1ccc2c(c1)OCO2 | 25.1 µM
O=[N+]([O-])/C(=C\c1ccc(Cl)cc1)Cc1ccc(Cl)cc1Cl | 3.16 µM
CSc1ccc(C/C(=C/c2ccc(Cl)cc2)[N+](=O)[O-])cc1 | 3.16 µM
OC(Cc1ccc2c(c1)OCO2)Cc1ccc2c(c1)OCO2 | 39.8 µM

test system: DG-75; assay: Cytotoxicity against human chemoresistant DG75 cells expressing SERT assessed as decrease in cell viability 10 or 50 uM after 72 hrs Alamar blue assay; format: functional, cell-based; settings: DG-75, 72 h; procedure, shortened: as §1

SMILES | EC50
CN(C)CCCC1(c2ccc(F)cc2)OCc2cc(C#N)ccc21 (centres undefined) [CITALOPRAM] | 12.6 µM

test system: DG-75; assay: Antiproliferative activity against human DG75 cells after 24 hrs Alamar blue assay; format: functional, cell-based; settings: DG-75, 24 h; procedure, shortened: as §2

SMILES | EC50
NC(Cc1ccc(Cl)cc1)Cc1ccc(Cl)cc1 | 25.1 µM
ON=C(Cc1ccc2c(c1)OCO2)Cc1ccc2c(c1)OCO2 | 50.1 µM
O=[N+]([O-])/C(=C\c1ccc(Cl)cc1)Cc1ccc(Cl)cc1Cl | 3.16 µM
CSc1ccc(C/C(=C/c2ccc(Cl)cc2)[N+](=O)[O-])cc1 | 7.94 µM
OC(Cc1ccc2c(c1)OCO2)Cc1ccc2c(c1)OCO2 | 126 µM

test system: HEK293; assay: Cytotoxicity against human HEK293 cells assessed as decrease in cell viability after 48 hrs neutral red dye assay; format: functional, cell-based; settings: HEK293, 48 h
Procedure, shortened: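 5x10^4 cells/well grown to sub-confluence (24-36 h), then exposed to compound 48 h. Neutral red dye 3+1 h, solubilised in 50% ethanol/1% acetic acid, absorbance 540 nm (690 nm background). Viability as percent of vehicle-treated cells; pEC50 by non-linear sigmoidal regression over 4 concentrations, triplicate on two independent days. Controls 30 mM sodium azide, 2% Triton-X. HEK293-hSERT cells kept in Geneticin, used up to 30 passages.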

SMILES | EC50
CN(C)CCCC1(c2ccc(F)cc2)OCc2cc(C#N)ccc21 (centres undefined) [CITALOPRAM] | 15.8 µM
